Data: ChEMBL document CHEMBL2203183, “Synthesis of N-phenyl-N-(3-(piperidin-1-yl)propyl)benzofuran-2-carboxamides as new selective ligands for sigma receptors” (Bioorg Med Chem, 2012)

What was measured:
[1] = biological target: 5-hydroxytryptamine receptor 2A (Homo sapiens) (UniProt P28223); assay: Displacement of [3H]ketanserin from human recombinant 5-HT2A receptor at 10 uM after 1.5 hrs by scintillation counting analysis
Method in brief: (§1)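 NIMH-PDSP primary screen using membranes from transiently or stably transfected cell lines (e.g., HEK293, COS, CHO, NIH3T3). Compound at 10 μM final. Reference compounds: chlorpromazine (5-HT2A), methysergide (5-HT2B), LY278584 (5-HT3), oxymetazoline (α2A), prazosin (α2C), atropine (M4). Mean % inhibition of radioligand specific binding, N = 4.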

[2] = biological target: D(3) dopamine receptor (Homo sapiens) (UniProt P35462); assay: Displacement of [3H]N-methylspiperone from dopamine D3 receptor at 10 uM after 1.5 hrs by scintillation counting analysis
[3] = biological target: T1, 5-hydroxytryptamine receptor 3A (Homo sapiens) (UniProt P46098); assay: Displacement of [3H]LY278584 from human recombinant 5-HT3 receptor at 10 uM after 1.5 hrs by scintillation counting analysis; method in brief: as §1
T1 sequence (whole entry): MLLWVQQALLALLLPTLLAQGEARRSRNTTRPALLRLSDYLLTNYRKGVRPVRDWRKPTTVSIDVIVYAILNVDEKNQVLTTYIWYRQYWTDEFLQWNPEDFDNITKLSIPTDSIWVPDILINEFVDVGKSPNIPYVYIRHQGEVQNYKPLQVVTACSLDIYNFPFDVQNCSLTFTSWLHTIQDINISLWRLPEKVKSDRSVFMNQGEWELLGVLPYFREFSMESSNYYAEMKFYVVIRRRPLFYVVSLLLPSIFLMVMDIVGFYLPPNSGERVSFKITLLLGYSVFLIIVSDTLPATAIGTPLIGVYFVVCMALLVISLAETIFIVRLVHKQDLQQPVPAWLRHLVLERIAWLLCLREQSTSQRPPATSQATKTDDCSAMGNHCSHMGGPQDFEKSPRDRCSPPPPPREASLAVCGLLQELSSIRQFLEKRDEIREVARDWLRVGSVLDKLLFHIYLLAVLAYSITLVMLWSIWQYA

[4] = biological target: T2, Alpha-2C adrenergic receptor (Homo sapiens) (UniProt P18825); assay: Displacement of [3H]clonidine from alpha2C adrenergic receptor at 10 uM after 40 mins by scintillation counting analysis; method in brief: as §1
T2 sequence (whole entry): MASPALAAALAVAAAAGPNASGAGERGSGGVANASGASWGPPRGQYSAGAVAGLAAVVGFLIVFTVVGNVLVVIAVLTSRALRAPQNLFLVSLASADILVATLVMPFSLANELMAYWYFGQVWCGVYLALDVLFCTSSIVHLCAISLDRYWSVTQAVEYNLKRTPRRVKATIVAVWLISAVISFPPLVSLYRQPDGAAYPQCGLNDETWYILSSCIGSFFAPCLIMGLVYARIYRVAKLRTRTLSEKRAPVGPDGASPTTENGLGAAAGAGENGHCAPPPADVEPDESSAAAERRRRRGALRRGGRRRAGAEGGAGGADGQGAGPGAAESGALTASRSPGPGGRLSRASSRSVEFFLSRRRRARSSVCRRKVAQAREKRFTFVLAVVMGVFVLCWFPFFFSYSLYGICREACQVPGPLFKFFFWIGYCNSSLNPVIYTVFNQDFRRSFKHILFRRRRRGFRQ

[5] = biological target: T3, Muscarinic acetylcholine receptor M4 (Homo sapiens) (UniProt P08173); assay: Displacement of [3H]QNB from human recombinant M4 receptor at 10 uM after 1.5 hrs by scintillation counting analysis; method in brief: as §1
T3 sequence (whole entry): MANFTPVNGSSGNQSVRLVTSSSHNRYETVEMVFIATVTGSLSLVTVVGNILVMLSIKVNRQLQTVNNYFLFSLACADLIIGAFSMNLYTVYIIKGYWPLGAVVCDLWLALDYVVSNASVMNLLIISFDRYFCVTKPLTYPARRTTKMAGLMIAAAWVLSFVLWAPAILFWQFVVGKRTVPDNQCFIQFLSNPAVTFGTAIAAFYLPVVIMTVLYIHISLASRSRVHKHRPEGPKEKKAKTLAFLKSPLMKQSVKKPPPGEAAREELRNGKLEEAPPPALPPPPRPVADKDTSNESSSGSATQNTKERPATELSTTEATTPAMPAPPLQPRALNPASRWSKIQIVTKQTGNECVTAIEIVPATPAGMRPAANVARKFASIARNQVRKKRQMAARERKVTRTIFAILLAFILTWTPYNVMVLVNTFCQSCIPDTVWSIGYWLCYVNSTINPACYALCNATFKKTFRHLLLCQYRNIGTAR

[6] = biological target: T4, Muscarinic acetylcholine receptor M4 (Homo sapiens, UniProt P08173); assay: Displacement of [3H]QNB from human recombinant M4 receptor after 1.5 hrs by scintillation counting analysis
T4 sequence (P08173 whole entry): T3 sequence (whole entry)
Method in brief: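 Membranes from transiently or stably transfected cell lines, run through the NIMH-PDSP program. [3H]QNB was the radioligand and atropine the reference. […] Competition curves were fitted to a three-parameter logistic to give IC50, converted to Ki by Cheng-Prusoff.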

[7] = biological target: Sigma non-opioid intracellular receptor 1 (Rattus norvegicus) (UniProt Q9R0C9); assay: Displacement of [3H](+)-pentazocine from sigma 1 receptor in rat brain membrane at 10 uM after 2.5 hrs by scintillation counting; format: cell membranes
PC-12 = assay: Displacement of [3H]DTG from sigma 2 receptor in rat PC12 cell membrane at 10 uM after 2 hrs by scintillation counting; format: cell membranes
[8] = Displacement of [3H]DTG from sigma 2 receptor in rat PC12 cell membrane after 2 hrs by scintillation counting; format: cell membranes; conditions: pc-12
[9] = biological target: 5-hydroxytryptamine receptor 2B (Homo sapiens) (UniProt P41595); assay: Displacement of [3H]LSD from human recombinant 5-HT2B receptor at 10 uM after 1.5 hrs by scintillation counting analysis; method in brief: as §1
[10] = biological target: T5, Alpha-2A adrenergic receptor (Homo sapiens) (UniProt P08913); assay: Displacement of [3H]clonidine from alpha2A adrenergic receptor at 10 uM after 40 mins by scintillation counting analysis
T5 sequence (whole entry): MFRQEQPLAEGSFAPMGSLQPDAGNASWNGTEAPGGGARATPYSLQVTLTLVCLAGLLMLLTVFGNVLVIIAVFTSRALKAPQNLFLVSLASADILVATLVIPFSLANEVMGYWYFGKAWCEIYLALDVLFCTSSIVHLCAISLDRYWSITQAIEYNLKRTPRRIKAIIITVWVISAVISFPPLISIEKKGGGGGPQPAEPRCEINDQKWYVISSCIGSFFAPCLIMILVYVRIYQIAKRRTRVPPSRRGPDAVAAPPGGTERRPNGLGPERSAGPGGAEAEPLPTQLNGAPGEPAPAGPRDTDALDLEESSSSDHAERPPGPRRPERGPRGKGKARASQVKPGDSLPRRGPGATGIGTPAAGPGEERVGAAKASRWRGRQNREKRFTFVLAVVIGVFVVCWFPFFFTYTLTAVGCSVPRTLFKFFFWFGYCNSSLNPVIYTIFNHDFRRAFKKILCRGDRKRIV

Sequence of 5-hydroxytryptamine receptor 2B (Homo sapiens) (P41595 whole entry): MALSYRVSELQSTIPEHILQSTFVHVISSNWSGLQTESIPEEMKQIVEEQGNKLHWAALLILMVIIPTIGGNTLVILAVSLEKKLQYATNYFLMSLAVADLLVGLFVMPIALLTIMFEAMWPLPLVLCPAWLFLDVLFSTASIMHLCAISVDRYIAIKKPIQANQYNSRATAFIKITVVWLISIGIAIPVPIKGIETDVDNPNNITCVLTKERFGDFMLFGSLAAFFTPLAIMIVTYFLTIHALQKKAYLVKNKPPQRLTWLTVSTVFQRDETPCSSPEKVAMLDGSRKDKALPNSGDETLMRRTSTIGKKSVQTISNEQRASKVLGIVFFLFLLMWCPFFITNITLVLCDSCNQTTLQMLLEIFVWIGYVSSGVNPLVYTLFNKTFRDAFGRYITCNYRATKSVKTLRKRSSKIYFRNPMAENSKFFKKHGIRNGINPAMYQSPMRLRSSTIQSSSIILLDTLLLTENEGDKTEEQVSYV
Sequence of 5-hydroxytryptamine receptor 2A (Homo sapiens) (P28223 whole entry): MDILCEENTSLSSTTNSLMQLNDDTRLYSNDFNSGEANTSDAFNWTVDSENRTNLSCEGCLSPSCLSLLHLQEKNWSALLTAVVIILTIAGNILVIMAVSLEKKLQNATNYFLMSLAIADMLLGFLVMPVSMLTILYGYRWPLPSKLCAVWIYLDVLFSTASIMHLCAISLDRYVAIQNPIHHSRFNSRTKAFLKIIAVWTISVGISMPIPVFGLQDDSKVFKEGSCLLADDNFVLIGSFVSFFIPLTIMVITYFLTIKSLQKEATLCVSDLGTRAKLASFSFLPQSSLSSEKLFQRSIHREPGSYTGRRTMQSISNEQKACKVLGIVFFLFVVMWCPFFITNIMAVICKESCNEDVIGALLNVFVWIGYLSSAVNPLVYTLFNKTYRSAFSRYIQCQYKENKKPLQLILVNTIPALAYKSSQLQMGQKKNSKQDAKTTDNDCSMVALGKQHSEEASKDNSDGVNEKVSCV
Sequence of D(3) dopamine receptor (Homo sapiens) (P35462 whole entry): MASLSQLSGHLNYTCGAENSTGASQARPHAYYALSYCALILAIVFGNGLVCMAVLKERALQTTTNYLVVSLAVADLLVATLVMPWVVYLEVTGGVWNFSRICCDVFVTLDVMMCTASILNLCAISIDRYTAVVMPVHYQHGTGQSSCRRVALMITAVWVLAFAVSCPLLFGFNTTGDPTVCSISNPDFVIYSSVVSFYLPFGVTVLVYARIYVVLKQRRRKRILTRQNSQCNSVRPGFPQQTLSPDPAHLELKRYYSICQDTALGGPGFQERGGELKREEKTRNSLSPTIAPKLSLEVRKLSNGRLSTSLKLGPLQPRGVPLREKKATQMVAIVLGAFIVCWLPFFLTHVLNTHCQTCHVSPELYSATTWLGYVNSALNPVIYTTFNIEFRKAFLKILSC
Sequence of Sigma non-opioid intracellular receptor 1 (Rattus norvegicus) (Q9R0C9 whole entry): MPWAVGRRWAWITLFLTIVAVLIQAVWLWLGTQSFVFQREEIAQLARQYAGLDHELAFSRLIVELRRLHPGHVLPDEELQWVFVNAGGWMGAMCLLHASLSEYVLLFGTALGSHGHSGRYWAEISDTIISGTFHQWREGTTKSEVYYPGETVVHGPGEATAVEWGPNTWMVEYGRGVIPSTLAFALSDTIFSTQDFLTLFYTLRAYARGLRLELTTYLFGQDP

Row | Structure (SMILES) | inhibition [1] [%] | inhibition [2] [%] | inhibition [3] [%] | inhibition [4] [%] | inhibition [5] [%] | Ki [6] [nM] | inhibition [7] [%] | inhibition (PC-12) [%] | Ki [8] [nM] | inhibition [9] [%] | inhibition [10] [%]
1 | COc1ccc2c(C)c(C(=O)N(CCCN3CCCCC3)c3ccccc3)oc2c1 | 61.2 | 40.6 | 7.3 | 49 | 68.4 | > 10000 | 97.7 | 88.5 | 41 | 93.9 | –
2 | Cc1c(C(=O)N(CCCN2CCCCC2)c2ccccc2)oc2ccccc12 | 18.1 | – | 2.9 | 61.9 | 43.1 | – | – | 93.5 | 16 | 69.2 | 77.7
3 | COc1cc2oc(C(=O)N(CCCN3CCCCC3)c3ccccc3)c(C)c2cc1OC | 76.6 | 38.8 | 64.2 | 78.9 | 54.4 | – | 99.8 | 81.4 | 528 | 43.8 | –
